Assays:
Oocyte = assay: Activity at mouse recombinant alpha1beta1gammadelta nAChR expressed in Xenopus oocytes assessed as effect on acetylcholine-induced activation at 3 uM by two-electrode voltage clamp technique relative to control; type: cell-based
Procedure, shortened: (§1)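 Two-electrode voltage clamp of Xenopus oocytes injected with 1–5 ng cRNA and kept in Barth's solution at 15°C for 2–5 days. Oocytes were perfused with 90 mM NaCl, 1.0 KCl, 0.5 BaCl2, 0.005 EDTA, 10 HEPES, pH 7.4, 23°C, and held at -40 mV. Compound was co-applied at 3 µM with agonist from 20 mM DMSO stocks, final DMSO 0.05–0.5%.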

[1] = biological target: Glutamate receptor 3 (Rattus norvegicus) (UniProt P19492); assay: Activity at rat recombinant GluA3 receptor expressed in Xenopus oocytes assessed as effect on glutamate-induced response at 3 uM by two-electrode voltage clamp technique relative to control; type: cell-based; conditions: Oocyte; procedure, shortened: as §1
[2] = biological target: Gamma-aminobutyric acid receptor subunit rho-1 (Homo sapiens) (UniProt P24046); assay: Activity at human recombinant GABA(C) receptor expressed in Xenopus oocytes assessed as effect on GABA-induced activation at 3 uM by two-electrode voltage clamp technique relative to control; type: cell-based; conditions: Oocyte; procedure, shortened: as §1
Homo sapiens = species: Homo sapiens; assay: Inhibition of sigma2 receptor (unknown origin) at 5 uM by psychoactive drug screening programme assay
[3] = biological target: Muscarinic acetylcholine receptor M2 (Homo sapiens) (UniProt P08172); assay: Inhibition of M2 receptor (unknown origin) at 5 uM by psychoactive drug screening programme assay
Procedure, shortened: (§2)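 Radioligand binding screen run by PDSP. Displacement of ligand binding was measured with test compound at 5 µM, n=4 per target.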

[4] = biological target: Glutamate receptor ionotropic, kainate 1 (Rattus norvegicus) (UniProt P22756); assay: Activity at rat recombinant GluK1 receptor expressed in Xenopus oocytes assessed as effect on glutamate-induced response at 3 uM by two-electrode voltage clamp technique relative to control; type: cell-based; conditions: Oocyte; procedure, shortened: as §1
[5] = biological target: Muscarinic acetylcholine receptor M3 (Homo sapiens) (UniProt P20309); assay: Inhibition of M3 receptor (unknown origin) at 5 uM by psychoactive drug screening programme assay; procedure, shortened: as §2
[6] = biological target: Alpha-1B adrenergic receptor (Homo sapiens) (UniProt P35368); assay: Inhibition of adrenergic alpha1B receptor (unknown origin) at 5 uM by psychoactive drug screening programme assay; procedure, shortened: as §2
[7] = biological target: D(2) dopamine receptor (Homo sapiens) (UniProt P14416); assay: Inhibition of dopamine D2 receptor (unknown origin) at 5 uM by psychoactive drug screening programme assay; procedure, shortened: as §2
[8] = biological target: Alpha-2B adrenergic receptor (Homo sapiens) (UniProt P18089); assay: Inhibition of adrenergic alpha2B receptor (unknown origin) at 5 uM by psychoactive drug screening programme assay; procedure, shortened: as §2
[9] = biological target: Kappa-type opioid receptor (Homo sapiens, UniProt P41145); assay: Inhibition of kappa opioid receptor (unknown origin) by psychoactive drug screening programme assay
[10] = biological target: D(1B) dopamine receptor (Homo sapiens) (UniProt P21918); assay: Inhibition of dopamine D5 receptor (unknown origin) at 5 uM by psychoactive drug screening programme assay; procedure, shortened: as §2
[11] = biological target: Glutamate NMDA receptor; Grin1/Grin2c (Rattus norvegicus, UniProt P35439+Q00961); assay: Activity at rat recombinant GluN1/GluN2C receptor assessed as potentiation of glycine/glutamate-induced activation by two-electrode voltage clamp technique; type: protein-complex assay
[12] = biological target: Ionotropic glutamate receptor NMDA 1/2D (Rattus norvegicus, UniProt P35439+Q62645); assay: Activity at rat recombinant GluN1/GluN2D receptor assessed as potentiation of glycine/glutamate-induced activation by two-electrode voltage clamp technique; type: protein-complex assay
[13] = biological target: Histamine H2 receptor (Homo sapiens) (UniProt P25021); assay: Inhibition of H2 histamine receptor (unknown origin) at 5 uM by psychoactive drug screening programme assay; procedure, shortened: as §2
[14] = biological target: Nicotinic acetylcholine receptor alpha9/alpha10 (Rattus norvegicus) (UniProt P43144+Q9JLB5); assay: Activity at rat recombinant alpha9alpha10 nAChR expressed in Xenopus oocytes assessed as effect on acetylcholine-induced response at 3 uM by two-electrode voltage clamp technique relative to control; type: cell-based; conditions: Oocyte; procedure, shortened: as §1
[15] = biological target: Neuronal acetylcholine receptor; alpha4/beta2 (Homo sapiens) (UniProt P17787+P43681); assay: Activity at human recombinant alpha4beta2 nAChR expressed in Xenopus oocytes assessed as effect on acetylcholine-induced activation at 3 uM by two-electrode voltage clamp technique relative to control; type: cell-based; conditions: Oocyte; procedure, shortened: as §1
[16] = biological target: Ionotropic glutamate receptor NMDA 1/2D (Rattus norvegicus) (UniProt P35439+Q62645); assay: Activity at rat recombinant GluN1/GluN2D receptor expressed in Xenopus oocytes assessesed as effect of glycine/glutamate-induced response at 3 uM by two-electrode voltage clamp technique relative to control; type: cell-based; conditions: Oocyte; procedure, shortened: as §1
[17] = biological target: Alpha-2A adrenergic receptor (Homo sapiens) (UniProt P08913); assay: Inhibition of adrenergic alpha2A receptor (unknown origin) at 5 uM by psychoactive drug screening programme assay; procedure, shortened: as §2
[18] = biological target: Beta-3 adrenergic receptor (Homo sapiens) (UniProt P13945); assay: Inhibition of adrenergic beta3 receptor (unknown origin) at 5 uM by psychoactive drug screening programme assay; procedure, shortened: as §2
[19] = biological target: Ionotropic glutamate receptor kainate 2/5 (Rattus norvegicus) (UniProt P42260+Q63273); assay: Activity at rat recombinant GluK2/GluK5 receptor expressed in Xenopus oocytes assessed as effect on glutamate-induced response at 3 uM by two-electrode voltage clamp technique relative to control; type: cell-based; conditions: Oocyte; procedure, shortened: as §1
[20] = biological target: Sodium-dependent serotonin transporter (Homo sapiens) (UniProt P31645); assay: Inhibition of serotonin transporter (unknown origin) at 5 uM by psychoactive drug screening programme assay
[21] = biological target: P2X purinoceptor 2 (Rattus norvegicus) (UniProt P49653); assay: Activity at rat recombinant purinergic P2X2 receptor expressed in Xenopus oocytes assessed as effect on ATP-induced activation at 3 uM by two-electrode voltage clamp technique relative to control; type: cell-based; conditions: Oocyte; procedure, shortened: as §1
[22] = biological target: Alpha-2C adrenergic receptor (Homo sapiens) (UniProt P18825); assay: Inhibition of adrenergic alpha2C receptor (unknown origin) at 5 uM by psychoactive drug screening programme assay; procedure, shortened: as §2
[23] = biological target: Glycine receptor subunit alpha-1 (Rattus norvegicus) (UniProt P07727); assay: Activity at rat recombinant glycine alpha1 receptor expressed in Xenopus oocytes assessed as effect on glycine-induced activation at 3 uM by two-electrode voltage clamp technique relative to control; type: cell-based; conditions: Oocyte; procedure, shortened: as §1
[24] = biological target: 5-hydroxytryptamine receptor 5A (Homo sapiens) (UniProt P47898); assay: Inhibition of serotonin 5-HT5A receptor (unknown origin) at 5 uM by psychoactive drug screening programme assay
[25] = biological target: 5-hydroxytryptamine receptor 7 (Homo sapiens) (UniProt P34969); assay: Inhibition of serotonin 5-HT7 receptor (unknown origin) at 5 uM by psychoactive drug screening programme assay
[26] = biological target: Sodium-dependent noradrenaline transporter (Homo sapiens) (UniProt P23975); assay: Inhibition of norepinephrine transporter (unknown origin) at 5 uM by psychoactive drug screening programme assay; procedure, shortened: as §2
[27] = biological target: 5-hydroxytryptamine receptor 2A (Homo sapiens) (UniProt P28223); assay: Inhibition of serotonin 5-HT2A receptor (unknown origin) at 5 uM by psychoactive drug screening programme assay; procedure, shortened: as §2
[28] = biological target: Muscarinic acetylcholine receptor M5 (Homo sapiens) (UniProt P08912); assay: Inhibition of M5 receptor (unknown origin) at 5 uM by psychoactive drug screening programme assay; procedure, shortened: as §2

Sequence of Alpha-2C adrenergic receptor (Homo sapiens) (P18825 whole entry): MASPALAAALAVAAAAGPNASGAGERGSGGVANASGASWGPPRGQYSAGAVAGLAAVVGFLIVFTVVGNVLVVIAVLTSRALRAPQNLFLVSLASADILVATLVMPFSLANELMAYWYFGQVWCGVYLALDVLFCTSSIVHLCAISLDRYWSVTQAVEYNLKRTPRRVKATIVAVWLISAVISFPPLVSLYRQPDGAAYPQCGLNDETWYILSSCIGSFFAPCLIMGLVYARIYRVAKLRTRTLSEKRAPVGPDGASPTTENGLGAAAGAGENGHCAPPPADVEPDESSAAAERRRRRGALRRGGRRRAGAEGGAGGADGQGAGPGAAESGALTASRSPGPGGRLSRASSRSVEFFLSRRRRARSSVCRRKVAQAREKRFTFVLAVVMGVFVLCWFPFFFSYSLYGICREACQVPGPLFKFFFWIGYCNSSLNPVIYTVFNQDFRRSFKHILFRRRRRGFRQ
Sequence of Muscarinic acetylcholine receptor M3 (Homo sapiens) (P20309 whole entry, looked up): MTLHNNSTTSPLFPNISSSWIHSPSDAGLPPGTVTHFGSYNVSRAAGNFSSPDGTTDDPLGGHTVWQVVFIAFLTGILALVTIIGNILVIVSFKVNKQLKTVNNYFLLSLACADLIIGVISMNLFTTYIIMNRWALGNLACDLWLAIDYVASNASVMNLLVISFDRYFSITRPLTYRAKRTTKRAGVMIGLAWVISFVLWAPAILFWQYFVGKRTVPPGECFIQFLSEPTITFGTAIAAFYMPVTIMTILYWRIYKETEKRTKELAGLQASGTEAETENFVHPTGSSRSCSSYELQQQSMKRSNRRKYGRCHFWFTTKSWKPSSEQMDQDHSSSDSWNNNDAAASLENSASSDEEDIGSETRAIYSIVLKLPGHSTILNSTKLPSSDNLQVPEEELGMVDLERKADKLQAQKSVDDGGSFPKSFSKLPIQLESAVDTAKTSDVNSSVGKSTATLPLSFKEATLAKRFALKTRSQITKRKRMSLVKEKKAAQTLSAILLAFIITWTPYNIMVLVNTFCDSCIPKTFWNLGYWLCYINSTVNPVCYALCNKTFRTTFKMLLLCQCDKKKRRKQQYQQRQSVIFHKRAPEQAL
Sequence of Gamma-aminobutyric acid receptor subunit rho-1 (Homo sapiens) (P24046 whole entry): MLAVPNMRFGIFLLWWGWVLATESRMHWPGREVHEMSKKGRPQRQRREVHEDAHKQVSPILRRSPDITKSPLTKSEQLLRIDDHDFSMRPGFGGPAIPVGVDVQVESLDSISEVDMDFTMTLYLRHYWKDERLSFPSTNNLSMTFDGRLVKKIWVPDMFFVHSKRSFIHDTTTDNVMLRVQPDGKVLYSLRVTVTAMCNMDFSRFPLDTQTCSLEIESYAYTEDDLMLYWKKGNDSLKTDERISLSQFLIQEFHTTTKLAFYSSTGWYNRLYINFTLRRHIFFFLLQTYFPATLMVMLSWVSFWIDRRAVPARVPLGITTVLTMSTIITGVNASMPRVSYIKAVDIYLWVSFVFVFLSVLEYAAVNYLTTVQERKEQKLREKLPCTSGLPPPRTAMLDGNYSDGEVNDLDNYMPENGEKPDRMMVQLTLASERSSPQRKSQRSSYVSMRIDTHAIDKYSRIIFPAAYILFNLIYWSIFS
Sequence of Histamine H2 receptor (Homo sapiens) (P25021 whole entry): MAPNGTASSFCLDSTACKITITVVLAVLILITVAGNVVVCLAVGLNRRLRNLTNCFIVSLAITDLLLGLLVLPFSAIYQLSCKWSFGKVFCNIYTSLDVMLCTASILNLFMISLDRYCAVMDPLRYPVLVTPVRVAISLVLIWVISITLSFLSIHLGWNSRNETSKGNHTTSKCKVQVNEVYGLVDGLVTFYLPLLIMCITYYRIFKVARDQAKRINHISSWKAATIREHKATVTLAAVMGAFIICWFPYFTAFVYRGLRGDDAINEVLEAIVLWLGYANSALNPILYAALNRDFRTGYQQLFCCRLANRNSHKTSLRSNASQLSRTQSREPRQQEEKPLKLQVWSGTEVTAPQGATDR
Sequence of 5-hydroxytryptamine receptor 2A (Homo sapiens) (P28223 whole entry): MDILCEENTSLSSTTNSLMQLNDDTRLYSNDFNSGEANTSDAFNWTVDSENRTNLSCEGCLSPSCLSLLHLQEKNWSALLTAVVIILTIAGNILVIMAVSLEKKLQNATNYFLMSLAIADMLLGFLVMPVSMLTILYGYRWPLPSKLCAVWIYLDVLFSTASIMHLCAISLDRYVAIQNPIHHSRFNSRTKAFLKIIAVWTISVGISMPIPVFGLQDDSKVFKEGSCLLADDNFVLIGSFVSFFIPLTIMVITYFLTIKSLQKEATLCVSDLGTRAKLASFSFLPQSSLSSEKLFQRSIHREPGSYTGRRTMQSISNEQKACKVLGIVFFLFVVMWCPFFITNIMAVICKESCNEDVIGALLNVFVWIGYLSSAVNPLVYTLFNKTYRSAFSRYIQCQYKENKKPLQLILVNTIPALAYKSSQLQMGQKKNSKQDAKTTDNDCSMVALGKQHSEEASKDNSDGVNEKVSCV
Sequence of Kappa-type opioid receptor (P41145 whole entry): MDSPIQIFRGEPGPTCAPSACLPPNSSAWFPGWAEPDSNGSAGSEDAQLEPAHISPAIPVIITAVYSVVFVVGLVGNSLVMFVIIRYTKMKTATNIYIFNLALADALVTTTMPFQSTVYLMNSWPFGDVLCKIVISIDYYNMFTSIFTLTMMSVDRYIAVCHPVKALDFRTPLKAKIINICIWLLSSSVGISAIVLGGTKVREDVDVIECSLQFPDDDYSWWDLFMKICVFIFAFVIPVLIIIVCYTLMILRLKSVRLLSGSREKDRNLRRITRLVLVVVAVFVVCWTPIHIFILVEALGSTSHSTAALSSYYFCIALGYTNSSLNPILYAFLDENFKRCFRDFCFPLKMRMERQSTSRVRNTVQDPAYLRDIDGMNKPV
Sequence of Alpha-2B adrenergic receptor (Homo sapiens) (P18089 whole entry): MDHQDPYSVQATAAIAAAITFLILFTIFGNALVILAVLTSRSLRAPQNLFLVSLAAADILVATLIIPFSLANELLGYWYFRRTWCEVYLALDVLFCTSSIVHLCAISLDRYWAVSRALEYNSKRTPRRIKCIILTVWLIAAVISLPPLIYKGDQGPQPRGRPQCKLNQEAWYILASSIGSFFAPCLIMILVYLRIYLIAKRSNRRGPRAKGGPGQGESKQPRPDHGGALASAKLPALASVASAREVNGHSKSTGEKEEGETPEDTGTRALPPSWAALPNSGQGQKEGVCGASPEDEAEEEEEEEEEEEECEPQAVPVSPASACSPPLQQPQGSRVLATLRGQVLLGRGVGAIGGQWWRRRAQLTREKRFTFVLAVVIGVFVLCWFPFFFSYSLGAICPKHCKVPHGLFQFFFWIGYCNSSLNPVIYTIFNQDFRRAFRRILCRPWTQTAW
Sequence of Glutamate NMDA receptor; Grin1/Grin2c (Q00961 whole entry, other chains not shown): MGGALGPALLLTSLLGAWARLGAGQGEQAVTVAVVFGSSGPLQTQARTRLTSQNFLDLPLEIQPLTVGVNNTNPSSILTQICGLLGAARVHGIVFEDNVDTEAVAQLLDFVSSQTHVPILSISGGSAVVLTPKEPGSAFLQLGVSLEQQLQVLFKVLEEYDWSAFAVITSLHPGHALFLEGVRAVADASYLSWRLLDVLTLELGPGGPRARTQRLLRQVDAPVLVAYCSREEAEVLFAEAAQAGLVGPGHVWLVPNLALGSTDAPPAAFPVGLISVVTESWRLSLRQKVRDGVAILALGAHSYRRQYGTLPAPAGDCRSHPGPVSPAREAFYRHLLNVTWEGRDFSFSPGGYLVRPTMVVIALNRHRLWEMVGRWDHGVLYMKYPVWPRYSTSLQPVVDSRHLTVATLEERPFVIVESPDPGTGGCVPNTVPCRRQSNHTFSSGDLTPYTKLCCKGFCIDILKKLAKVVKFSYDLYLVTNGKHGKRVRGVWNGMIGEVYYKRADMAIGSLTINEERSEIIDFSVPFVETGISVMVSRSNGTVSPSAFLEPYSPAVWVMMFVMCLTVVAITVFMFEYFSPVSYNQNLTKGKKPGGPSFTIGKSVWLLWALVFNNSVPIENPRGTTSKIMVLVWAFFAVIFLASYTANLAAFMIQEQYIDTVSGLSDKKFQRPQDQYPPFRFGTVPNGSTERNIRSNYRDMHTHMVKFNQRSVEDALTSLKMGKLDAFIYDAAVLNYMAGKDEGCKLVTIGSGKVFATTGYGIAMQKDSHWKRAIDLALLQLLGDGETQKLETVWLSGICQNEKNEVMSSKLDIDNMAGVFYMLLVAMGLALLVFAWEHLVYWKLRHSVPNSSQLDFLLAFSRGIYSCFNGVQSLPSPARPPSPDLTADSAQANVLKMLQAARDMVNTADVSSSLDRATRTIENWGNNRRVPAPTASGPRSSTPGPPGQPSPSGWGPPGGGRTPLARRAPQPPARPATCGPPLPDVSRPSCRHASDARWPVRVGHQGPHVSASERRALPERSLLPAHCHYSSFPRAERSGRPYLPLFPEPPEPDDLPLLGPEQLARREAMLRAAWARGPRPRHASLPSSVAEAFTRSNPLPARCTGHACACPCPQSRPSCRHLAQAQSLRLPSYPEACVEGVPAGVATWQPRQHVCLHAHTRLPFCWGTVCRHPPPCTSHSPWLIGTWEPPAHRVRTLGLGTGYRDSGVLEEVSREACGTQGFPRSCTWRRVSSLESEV
Sequence of P2X purinoceptor 2 (Rattus norvegicus) (P49653 whole entry): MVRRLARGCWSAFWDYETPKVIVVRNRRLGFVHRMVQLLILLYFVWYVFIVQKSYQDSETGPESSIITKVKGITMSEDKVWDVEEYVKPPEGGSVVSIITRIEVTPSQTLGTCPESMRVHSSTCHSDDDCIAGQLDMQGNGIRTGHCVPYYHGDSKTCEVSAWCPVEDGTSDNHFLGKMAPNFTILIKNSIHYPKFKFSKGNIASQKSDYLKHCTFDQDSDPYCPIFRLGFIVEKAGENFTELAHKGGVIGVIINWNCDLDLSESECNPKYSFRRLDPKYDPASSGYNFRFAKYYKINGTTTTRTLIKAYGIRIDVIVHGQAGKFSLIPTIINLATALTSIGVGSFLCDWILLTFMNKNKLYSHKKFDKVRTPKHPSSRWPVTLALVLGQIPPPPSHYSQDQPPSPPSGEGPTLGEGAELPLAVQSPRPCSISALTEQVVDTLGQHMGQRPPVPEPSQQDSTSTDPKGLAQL

**Q.** For `COc1ccc(OCC2c3ccc(OCc4ccccc4)cc3CCN2C(=O)c2cccc(Br)c2)cc1` (stereo not given), which Activity (Oocyte) is on record?
**A.** The Activity was 105%.

**Q.** And the Activity [1]?
**A.** The Activity was 99%.

**Q.** And the Activity [2]?
**A.** The Activity was 99%.

**Q.** What about the inhibition (Homo sapiens) of the same molecule?
**A.** Its inhibition is < 50%.

**Q.** What about the inhibition [3] of the same molecule?
**A.** Its inhibition is < 50%.

**Q.** What about the Activity [4] of the same molecule?
**A.** Its Activity is 101%.

**Q.** What about the inhibition [5] of the same molecule?
**A.** Its inhibition is < 50%.

**Q.** And the inhibition [6]?
**A.** Its inhibition is < 50%.

**Q.** What about the inhibition [7] of the same molecule?
**A.** Its inhibition is < 50%.

**Q.** What about the inhibition [8] of the same molecule?
**A.** Its inhibition is < 50%.

**Q.** What about the Ki [9] of the same molecule?
**A.** Its Ki is > 5 µM.

**Q.** And the inhibition [10]?
**A.** Its inhibition is < 50%.

**Q.** And the EC50 [11]?
**A.** The EC50 was 0.3 µM.

**Q.** And the EC50 [12]?
**A.** The EC50 was 0.3 µM.

**Q.** What about the inhibition [13] of the same molecule?
**A.** Its inhibition is < 50%.

**Q.** And the Activity [14]?
**A.** The Activity was 92%.

**Q.** What about the Activity [15] of the same molecule?
**A.** Its Activity is 91%.

**Q.** And the Activity [16]?
**A.** The Activity was 213%.

**Q.** And the inhibition [17]?
**A.** Its inhibition is < 50%.

**Q.** What about the inhibition [18] of the same molecule?
**A.** Its inhibition is < 50%.

**Q.** And the Activity [19]?
**A.** Its Activity is 103%.

**Q.** And the inhibition [20]?
**A.** Its inhibition is < 50%.

**Q.** And the Activity [21]?
**A.** Its Activity is 94%.

**Q.** And the inhibition [22]?
**A.** Its inhibition is < 50%.

**Q.** What about the Activity [23] of the same molecule?
**A.** Its Activity is 91%.

**Q.** And the inhibition [24]?
**A.** The inhibition was < 50%.

**Q.** What about the inhibition [25] of the same molecule?
**A.** The inhibition was < 50%.

**Q.** What about the inhibition [26] of the same molecule?
**A.** The inhibition was < 50%.

**Q.** What about the inhibition [27] of the same molecule?
**A.** The inhibition was < 50%.

**Q.** And the inhibition [28]?
**A.** Its inhibition is < 50%.

From ChEMBL document CHEMBL2396604, “Synthesis and structure activity relationship of tetrahydroisoquinoline-based potentiators of GluN2C and GluN2D containing N-methyl-D-aspartate receptors” (J Med Chem, 2013)
